This is a sample that favours compounds with a hit; in the whole collection about 5.7% have one here.
Mdm2-MdmX inh = human Mdm2/MdmX binding inhibition; O15151+Q00987; SaOS-2 split-luciferase Mdm2/MdmX complementation, luminescence; inhibition, % at 8 µM; 330,000 compounds, 3% hits; AID 485346;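 active = inhibition of at least 50% at 8 µM in the primary screen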
Target sequence (O15151 whole entry, looked up): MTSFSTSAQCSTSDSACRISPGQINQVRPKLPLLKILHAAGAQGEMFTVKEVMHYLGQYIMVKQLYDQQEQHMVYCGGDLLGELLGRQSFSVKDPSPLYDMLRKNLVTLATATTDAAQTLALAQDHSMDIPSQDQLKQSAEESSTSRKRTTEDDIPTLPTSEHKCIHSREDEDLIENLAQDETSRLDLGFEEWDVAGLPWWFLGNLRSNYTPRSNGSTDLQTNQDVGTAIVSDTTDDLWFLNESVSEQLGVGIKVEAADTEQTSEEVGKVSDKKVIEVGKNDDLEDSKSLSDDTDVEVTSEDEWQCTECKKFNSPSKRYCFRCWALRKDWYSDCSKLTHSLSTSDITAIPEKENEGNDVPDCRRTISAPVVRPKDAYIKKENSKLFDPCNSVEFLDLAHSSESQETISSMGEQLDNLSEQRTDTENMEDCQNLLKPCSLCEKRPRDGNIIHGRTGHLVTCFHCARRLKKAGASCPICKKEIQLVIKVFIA
Target sequence (Q00987 whole entry, looked up): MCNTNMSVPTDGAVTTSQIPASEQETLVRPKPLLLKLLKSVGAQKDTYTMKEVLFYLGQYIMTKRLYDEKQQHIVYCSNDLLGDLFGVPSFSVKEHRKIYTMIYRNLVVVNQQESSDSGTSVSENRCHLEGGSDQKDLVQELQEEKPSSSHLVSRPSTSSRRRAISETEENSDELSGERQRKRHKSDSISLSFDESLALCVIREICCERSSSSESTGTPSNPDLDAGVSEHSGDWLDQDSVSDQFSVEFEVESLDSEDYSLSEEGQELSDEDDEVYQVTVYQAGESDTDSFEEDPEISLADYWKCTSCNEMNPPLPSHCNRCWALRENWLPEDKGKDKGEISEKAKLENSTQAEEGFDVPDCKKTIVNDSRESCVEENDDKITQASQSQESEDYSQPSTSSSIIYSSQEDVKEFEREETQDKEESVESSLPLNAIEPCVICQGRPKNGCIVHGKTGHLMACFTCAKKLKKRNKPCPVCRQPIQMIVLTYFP
SKKanGAS inh = SKKanGAS growth inhibition; 300,000 compounds, 1.3% hits; inhibition, % at 7.5 µM; S. pyogenes SKKanGAS, kanamycin growth, BacTiter-Glo, 6 h; AID 1662;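 active = mean replicate score, as percent of positive control median, at least 50; inconclusive = mean below 50 but one replicate at or above 50; inactive = mean and every replicate below 50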;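 note: strain carries kanamycin resistance gene driven by streptokinase promoter and grows in 40 µg/ml kanamycin; loss of luminescence reflects streptokinase promoter inhibition or plain growth inhibition; 0% = median of DMSO wells and 100% = positive control at its reference dose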
CSC inhib = blocks cancer stem cells | 300,000 compounds, 1.1% hits | cancer stem cell-like cells viability, luminescence | inhibition, % at 7.5 µM; in the data active = inhibition above about 75%; inconclusive = no clear call, values can overlap the other calls; tested in HMLE shEcad cells
Beta cell apopt = beta cell apoptosis inhibition; 300,000 compounds, 0.8% hits; protection from apoptosis, % (concentration not given with the values); INS-1E cytokine-induced death, ATP luminescence, 48 h; percent of positive-control rescue, neutral wells zero;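 active = Every replicate reaches about 75%, or at least half do and their mean reaches it too, limit read from the data; inconclusive = At least half of replicates reach the limit but their mean does not; inactive = Under half of replicates reach the limit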;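 note: 0% = cytokine-treated negative control wells and 100% = positive control rescue; higher means more ATP so stronger rescue from cytokine killing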
T cruzi repl = blocks replication of Trypanosoma cruzi; AID 1885; T. cruzi beta-gal in NIH3T3, luminescence, 90 h; inhibition, % (test concentration not listed); 300,000 compounds, 1.4% hits;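 active = mean inhibition across valid replicates above about 55%, limit read from the data; inconclusive = mean below that limit but half or more replicates reach it; inactive = mean below it, under half of replicates reach it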;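 note: signal also drops with host cell toxicity which is not excluded here; 0% = plate median of DMSO wells and 100% = zero luminescence signal; higher percent means less beta-gal luminescence so fewer parasites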
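System: Mouse NIH/3T3 fibroblasts infected with β-gal-expressing T. cruzi Tulahuen C4 | Quantity: NIH/3T3 cells, 5,000 per well | Reagent: 5000 reporter trypomastigotes per well | Dosing: Compound pinned at 50 nL/well, DMSO | Schedule: 3 h host attachment, then at least 90 h co-culture | Detection: GalScreen luminescence, 60 min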
Calb FLC = affects C. albicans growth with fluconazole. C. albicans CaCi-2 (fluconazole-resistant clinical isolate) + fluconazole, Alamar Blue growth, 48 h. growth inhibition, % (no concentration beside the values). 300,000 compounds, 0.57% hits;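 active = growth inhibition above about 58% in most replicates, limit read from the data, passing the limit was not always enough; inconclusive = exactly half the replicates above a set limit; inactive = most replicates below a set limit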;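 note: all wells also contain fluconazole at 8 µg/ml as a sub-toxic cotreatment; 0% = median of DMSO wells and 100% = median of geldanamycin control wells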
Mdm2-MdmX conf = confirmation of human Mdm2/MdmX interaction inhibitors | shares compounds with Mdm2-MdmX inh | Mdm2-MdmX binding, luminescent assay | inhibition, % at 8 µM | 10,000 compounds, 55% hits; in the data active = inhibition above about 40%
FLuc counter = counter-screen for Mdm2/MdmX inhibitors: full-length luciferase; shares compounds with Mdm2-MdmX inh; SaOS-2 full-length luciferase counterscreen, luminescence; inhibition, % at 8 µM; 6,200 compounds, 77% hits; AID 504607;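 active = mean inhibition at 8 µM reaching about 37%, which flags the compound as non-specific, limit read from the data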;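 note: p53-null SaOS-2 cells with luciferase driven by a doxycycline-inducible promoter; compound on cells about two nights before reading with doxycycline added after day one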
Active calls of the source: *; ? = inconclusive; / = no result given.

SMILES	Mdm2-MdmX inh	SKKanGAS inh	CSC inhib	Beta cell apopt	T cruzi repl	Calb FLC	Mdm2-MdmX conf	others
Cc1ccc(S(=O)(=O)Oc2ccccc2/C=N/NC(N)=S)cc1	54*	0	52	37	-24	6	56*	FLuc counter=45*
CCOc1cc(NC(=O)C2CC2)c(OCC)cc1NC(=O)c1cc(OC)c(OC)c(OC)c1	62*	1	-8	10	15	7	13
COc1ccccc1NS(=O)(=O)c1cccc(NC(=O)Nc2ccc(Cl)cc2)c1	94*	55*	/	47	67*	-1	43*	FLuc counter=69*
CCS(=O)(=O)N1CCC(C(=O)Nc2ccc(C(C)=O)cc2)CC1	29	-1	6	-1	-19	1	/
N#C/C(=C\c1ccc(C(=O)O)cc1)c1ccccn1	-25	6	-1	/	5	3	/
CN1/C(=C/C(=O)CSc2ccccc2C(=O)O)C(C)(C)c2ccccc21	12	8	-12	42	3	-3	/
O=C(CN1C(=O)c2ccccc2S1(=O)=O)Nc1ccc(S(=O)(=O)Nc2ncccn2)cc1	-5	12	/	/	3	25	/
COc1ccc(N2CC(C(=O)N/N=C/c3ccc(C)cc3)CC2=O)cc1 (configuration not stated)	52*	-10	50	3	-35	-12	62*	FLuc counter=53*
CN1CCN(C(c2ccc(C(F)(F)F)cc2)c2cc(Cl)c3cccnc3c2O)CC1 (configuration not stated)	86*	104*	110*	100*	59*	100*	81*	FLuc counter=25
Cc1ccc2nc(N(CCN(C)C)C(=O)c3ccc4ccccc4c3)sc2c1	10	-5	-12	-5	26	-2	/
O=C(c1c[nH]c2ccccc12)C(Cl)c1ccccc1 (configuration not stated)	79*	4	83*	-25	-11	7	69*	FLuc counter=52*
O=C(Nc1ccc(F)c(F)c1)c1ccc(-n2cncn2)c([N+](=O)[O-])c1	-15	/	-8	1	/	/	/
CC(C)(CN1CCN(Cc2ccccc2)CC1)NS(=O)(=O)c1ccc(Cl)cc1	32	-8	69	4	38	-3	/
CCc1ccc(NC(=O)Nc2ccon2)cc1	-12	2	2	-3	-6	-6	/
CC(OC(=O)c1ncc(Cl)c(Cl)c1Cl)C(=O)NC1(C#N)CCCCC1 (configuration not stated)	1	1	-4	2	0	3	/
CN1C(C(=O)NCc2ccco2)=CC(c2ccc(F)cc2)=NS1(=O)=O	-4	-6	-20	0	-9	-11	/
COc1ccc(C)cc1NC(=O)C(c1ccccc1)N1CCN(CC(=O)NC2CC2)CC1 (configuration not stated)	3	/	/	/	/	/	/
COCCN(C(=O)CCl)C(C(=O)NC1CCCCC1)c1ccccc1C (configuration not stated)	97*	1	/	/	-10	-3	72*	FLuc counter=38*
Cc1oc2c(CN3CCCCC3)c(O)ccc2c(=O)c1-c1ccc(Cl)cc1	-12	-1	-15	-7	1	9	/
C[C@@H](C(=O)Nc1ccc2c(c1)OCO2)n1c(=O)[nH]c2ccccc2c1=O	-24	2	19	2	-22	0	/
CCC(=O)Nc1c(-c2ccc(Cl)cc2)c(=O)c2ccccc2n1C	19	-4	8	1	2	3	/
CC(=O)N(C)C1=C(N2CCOCC2)C(=O)c2ccccc2C1=O	82*	-3	/	125*	-113	13	86*	FLuc counter=48*
CN(Cc1ccccc1)C(=O)c1cc2ccccc2o1	9	-3	-2	-12	-7	-2	/
Cc1ccc(N=Cc2nc(/C=C/c3cccc([N+](=O)[O-])c3)oc2O)cc1	94*	-9	/	-4	-9	7	19
Oc1ccccc1C1CC(c2cccs2)=NC(c2ccc(Cl)cc2)N1 (configuration not stated)	85*	13	-4	39	-6	?	86*	FLuc counter=28
SMILES	Mdm2-MdmX inh	SKKanGAS inh	CSC inhib	Beta cell apopt	T cruzi repl	Calb FLC	Mdm2-MdmX conf	others
O=C(Nc1ccc(-c2nc3cc(NC(=O)c4cccs4)ccc3o2)cc1)c1cccs1	60*	2	10	26	-3	-4	23
CC(C)(C)c1nc2ccc(NS(=O)(=O)c3ccc(F)c(F)c3F)cc2[nH]1	-28	-2	-16	-10	-11	5	/
O=C(Nc1ccc(O)c2c(=O)cc(-c3cccc(Cl)c3)oc12)c1ccccc1Cl	91*	15	-3	/	-4	7	2
CS(=O)(=O)N1CCN(c2ccc(NC(=O)c3ccc(-c4ccc(Cl)cc4)o3)cc2)CC1	50	1	0	-3	4	-2	27
Cc1ccc(Cn2c(=N)n(CC(O)COc3ccccc3)c3ccccc32)cc1 (configuration not stated)	69*	1	8	66	59*	?	76*	FLuc counter=62*
CCOc1ccc(NC(=O)CSc2nc3ccsc3c(=O)n2CCC(=O)O)cc1	4	-2	-4	/	3	-8	/
CCOC(=O)N1CCN(c2c(F)cc3[nH]c(=S)[nH]c3c2Br)CC1	61*	7	/	14	30	-9	58*	FLuc counter=47*
O=C(O)CN1C(=O)c2ccc(C(=O)c3ccccc3)cc2C1=O	22	-8	-30	-3	-3	-2	/
Cc1ccc(NC(=O)CC2S/C(=N/N=C/C=C/c3ccccc3)NC2=O)cc1Cl (configuration not stated)	54*	2	0	-7	-6	-5	7
Cc1onc(C(=O)N2CCN(C(c3ccccc3)c3ccccc3)CC2)c1[N+](=O)[O-]	71*	4	16	-3	46	4	88*	FLuc counter=52*
O=C(Nc1ccc(Cl)cc1)Nc1nc(-c2sccc2Br)cs1	88*	6	-2	52	2	26	77*	FLuc counter=39*
O=C(Nc1ccc(N2CCOCC2)cc1)Nc1ccc2nc(-c3ccco3)c(-c3ccco3)nc2c1	61*	30	/	3	39	-4	41*	FLuc counter=61*
Cc1ccc(NC(=O)CSCC(=O)NC2(C)CCS(=O)(=O)C2)cc1 (configuration not stated)	1	/	/	-4	/	/	/
COc1cccc(-c2cc(=O)c3cc(NC(=O)c4ccc(N(C)C)cc4)ccc3[nH]2)c1	65*	18	?	4	23	-2	60*	FLuc counter=71*
